Experimental data reported in ChEMBL document CHEMBL1132613 (J Med Chem, 1999).
“And” between values parts separate entries of the source, which are not always exact repeats. Identical values can stand only once.

Tests used:
Assay type in all cases: functional
[1] = target: 5-hydroxytryptamine receptor 2A (Rattus norvegicus) (UniProt P14842); experiment: Efficacy against 5-hydroxytryptamine 2A receptor
Rattus norvegicus [2] = experiment: Percentage of animals failing to emit 50 lever presses within 15 min in rats at a compound dose of 0.1 mg/kg
Method in brief: (§1)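 Two-lever drug discrimination in male Sprague–Dawley rats (200–220 g at start), trained against saline on LSD tartrate (0.08 mg/kg), DOI HCl (0.4 mg/kg) or LY293284 (0.025 mg/kg). FR50 food-pellet reinforcement, levers counterbalanced, 15-min sessions at 22–24 °C. %D is the share of tested rats not completing 50 lever presses within 15 min.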

Rattus norvegicus [3] = experiment: Percentage of animals failing to emit 50 lever presses within 15 min in rats at a compound dose of 0.2 mg/kg; method in brief: as §1
Rattus norvegicus [4] = experiment: Percentage of animals failing to emit 50 lever presses within 15 min in rats at a compound dose of 0.4 mg/kg; method in brief: as §1
Rattus norvegicus [5] = experiment: Percentage of animals emitting >80% of lever presses in rats at a compound dose of 0.28 uM/Kg
Method in brief: (§2)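 Male Sprague–Dawley rats (200–220 g) in a two-lever, FR50 food-reinforced task. Rats were trained to discriminate saline from LSD tartrate (0.08 mg/kg), DOI HCl (0.4 mg/kg) or LY293284 (0.025 mg/kg) in 15-min sessions. %SDL is the share of rats making over 80% of presses on the drug lever. %D is the share failing to make 50 presses within 15 min. ED50 by Litchfield–Wilcoxon log-probit.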

Rattus norvegicus [6] = experiment: Percentage of animals emitting >80% of lever presses in rats at a compound dose of 0.56 uM/Kg; method in brief: as §2
Rattus norvegicus [7] = experiment: Percentage of animals emitting >80% of lever presses in rats at a compound dose of 1.12 uM/Kg; method in brief: as §2
Rattus norvegicus [8] = experiment: Percentage of animals failing to emit 50 lever presses within 15 min in rats at a compound dose of 0.02 mg/kg; method in brief: as §1
Rattus norvegicus [9] = experiment: Percentage of animals failing to emit 50 lever presses within 15 min in rats at a compound dose of 0.027 mg/kg; method in brief: as §1
Rattus norvegicus [10] = experiment: Percentage of animals failing to emit 50 lever presses within 15 min in rats at a compound dose of 0.005 mg/kg; method in brief: as §1
Rattus norvegicus [11] = experiment: Percentage of animals failing to emit 50 lever presses within 15 min in rats at a compound dose of 0.01 mg/kg; method in brief: as §1
Rattus norvegicus [12] = experiment: Percentage of animals emitting >80% of lever presses in rats at a compound dose of 0.030 uM/Kg; method in brief: as §2
Rattus norvegicus [13] = experiment: Percentage of animals emitting >80% of lever presses in rats at a compound dose of 0.060 uM/Kg; method in brief: as §2
Rattus norvegicus [14] = experiment: Percentage of animals emitting >80% of lever presses in rats at a compound dose of 0.080 uM/Kg; method in brief: as §2
Rattus norvegicus [15] = experiment: Percentage of animals emitting >80% of lever presses in rats at a compound dose of 0.015 uM/Kg; method in brief: as §2

Sequence of 5-hydroxytryptamine receptor 2A (Rattus norvegicus) (P14842 whole entry): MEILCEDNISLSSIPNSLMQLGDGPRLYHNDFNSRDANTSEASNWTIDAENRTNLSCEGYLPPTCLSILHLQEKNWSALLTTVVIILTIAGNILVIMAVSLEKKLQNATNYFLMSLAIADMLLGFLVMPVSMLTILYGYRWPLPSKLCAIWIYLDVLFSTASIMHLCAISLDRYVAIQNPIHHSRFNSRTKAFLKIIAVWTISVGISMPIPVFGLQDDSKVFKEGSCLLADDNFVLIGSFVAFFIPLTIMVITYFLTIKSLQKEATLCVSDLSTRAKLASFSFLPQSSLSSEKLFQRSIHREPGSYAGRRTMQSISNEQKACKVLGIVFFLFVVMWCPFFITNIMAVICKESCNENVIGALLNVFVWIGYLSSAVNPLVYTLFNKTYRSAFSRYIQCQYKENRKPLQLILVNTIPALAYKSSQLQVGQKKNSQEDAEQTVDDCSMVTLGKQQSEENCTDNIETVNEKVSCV

SMILES	ED50 [1]	D (Rattus norvegicus [2])	D (Rattus norvegicus [3])	D (Rattus norvegicus [4])	SDL (Rattus norvegicus [5])	SDL (Rattus norvegicus [6])	SDL (Rattus norvegicus [7])	D (Rattus norvegicus [8])	D (Rattus norvegicus [9])	D (Rattus norvegicus [10])	D (Rattus norvegicus [11])	SDL (Rattus norvegicus [12])	SDL (Rattus norvegicus [13])	SDL (Rattus norvegicus [14])	SDL (Rattus norvegicus [15])
COc1cc(CC(C)N)c(OC)cc1I (stereo not given)	0.3 µmol.kg-1 and 0.11 mg/kg	0%	10%	0%	56%	89%	100%	–	–	–	–	–	–	–	–
CCCN(CCC)C1Cc2c[nH]c3ccc(C(C)=O)c(c23)C1 (stereo not given) [LY-293284]	–	–	–	–	–	–	–	0%	27%	8%	0%	45%	83%	100%	9%
